In ChEMBL document CHEMBL1146009, “Synthesis and cytotoxic activity of polyamine analogues of camptothecin” (J Med Chem, 2006):

Key:
MKN-28 [1] = assay: Antitumor activity against human MKN28 cell line xenografted in nude athymic mouse at 5 mg/kg, po measured as tumor volume inhibition relative to control; assay type: functional
Outline: (§1)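 MKN-28 human gastric carcinoma tumor fragments inoculated on both flanks of nude athymic mice at day 0. Oral dosing began when tumors were just palpable (day 3-4). Read-out was tumor volume inhibition (%) of treated over control animals, 20 days after the last treatment. Groups of 4 mice.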

Mus musculus [2] = assay: Toxicity in nude athymic mouse at 15 mg/kg, po; assay type: organism-based; design: dose 15 mg/kg, route oral; settings: in vivo
Outline: (§2)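 Nude athymic mice bearing MKN-28 human gastric carcinoma xenografts, from tumor fragments inoculated on both flanks at day 0. Oral treatment started when tumors were just palpable (day 3-4). Body weight loss (%) and toxicity were recorded per dose group, with toxicity given as a count over 4 mice.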

MKN-28 [3] = assay: Antitumor activity against human MKN28 cell line xenografted in nude athymic mouse at 9 mg/kg, po measured as body weight loss; assay type: functional; outline: as §2
MKN-28 [4] = assay: Antitumor activity against human MKN28 cell line xenografted in nude athymic mouse at 15 mg/kg, po measured as body weight loss; assay type: functional; outline: as §2
Mus musculus [5] = assay: Toxicity in nude athymic mouse at 9 mg/kg, po; assay type: organism-based; design: dose 9 mg/kg, route oral; settings: in vivo; outline: as §2
MKN-28 [6] = assay: Antitumor activity against human MKN28 cell line xenografted in nude athymic mouse at 9 mg/kg, po measured as tumor volume inhibition relative to control; assay type: functional; outline: as §1
MKN-28 [7] = assay: Antitumor activity against human MKN28 cell line xenografted in nude athymic mouse at 5 mg/kg, po measured as body weight loss; assay type: functional; outline: as §2
MKN-28 [8] = assay: Antitumor activity against human MKN28 cell line xenografted in nude athymic mouse at 15 mg/kg, po measured as log10 of cell kill to reach 1000 mm3 tumor volume; assay type: functional
MKN-28 [9] = assay: Antitumor activity against human MKN28 cell line xenografted in nude athymic mouse at 9 mg/kg, po measured as log10 of cell kill to reach 1000 mm3 tumor volume; assay type: functional
MKN-28 [10] = assay: Antitumor activity against human MKN28 cell line xenografted in nude athymic mouse at 5 mg/kg, po measured as log10 of cell kill to reach 1000 mm3 tumor volume; assay type: functional
Mus musculus [11] = assay: Toxicity in nude athymic mouse at 5 mg/kg, po; assay type: organism-based; design: dose 5 mg/kg, route oral; settings: in vivo; outline: as §2
MKN-28 [12] = assay: Antitumor activity against human MKN28 cell line xenografted in nude athymic mouse at 15 mg/kg, po measured as tumor volume inhibition relative to control; assay type: functional; outline: as §1
NCI-H460 = assay: Inhibition of human H460 cell growth; assay type: functional, cell-based
Outline: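 H460 cells grown in RPMI-1640 with 10% FCS, seeded in duplicate in log phase. Drug from DMSO stock added 24 h after seeding for 1 h exposure. Cells counted 72 h later by Coulter counter. IC50 is the concentration giving 50% growth decrease versus untreated control; mean ± SD of at least three experiments.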

[13] = target: T1, DNA topoisomerase 1 (Homo sapiens) (UniProt P11387); assay: Activity against human Top1-mediated DNA cleavage after 10 mins; assay type: functional
T1 sequence (whole entry): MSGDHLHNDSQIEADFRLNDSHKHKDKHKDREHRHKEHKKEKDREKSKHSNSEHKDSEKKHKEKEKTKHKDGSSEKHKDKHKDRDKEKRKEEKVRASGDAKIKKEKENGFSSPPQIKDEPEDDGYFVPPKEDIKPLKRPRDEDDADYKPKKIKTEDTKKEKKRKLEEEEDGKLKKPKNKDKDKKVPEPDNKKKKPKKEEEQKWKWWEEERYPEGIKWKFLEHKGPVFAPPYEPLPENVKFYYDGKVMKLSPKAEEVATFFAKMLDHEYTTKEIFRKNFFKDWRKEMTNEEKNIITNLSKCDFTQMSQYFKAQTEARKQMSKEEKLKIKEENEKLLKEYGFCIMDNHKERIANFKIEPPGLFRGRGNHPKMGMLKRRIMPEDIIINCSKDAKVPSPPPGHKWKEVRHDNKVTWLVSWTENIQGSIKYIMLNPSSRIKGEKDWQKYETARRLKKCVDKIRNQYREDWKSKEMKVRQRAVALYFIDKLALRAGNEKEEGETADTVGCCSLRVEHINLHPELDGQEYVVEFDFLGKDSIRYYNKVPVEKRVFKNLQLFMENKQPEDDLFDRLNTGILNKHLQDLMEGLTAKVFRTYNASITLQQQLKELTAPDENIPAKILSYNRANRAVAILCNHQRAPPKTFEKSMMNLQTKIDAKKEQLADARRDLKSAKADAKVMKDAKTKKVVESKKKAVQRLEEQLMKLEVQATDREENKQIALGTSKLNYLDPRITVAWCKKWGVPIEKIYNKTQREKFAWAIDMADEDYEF
Outline: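 Purified full-length human recombinant top1 from GST-tagged yeast expression (640 ng per reaction), 3′-end-labelled 751-bp SV40 DNA fragment, pH 7.6 Tris buffer with 150 mM KCl, 5 mM MgCl2. 30 min at 37 °C, then 0.6 M NaCl added to reverse cleavage. Cleavage bands on denaturing gel quantified by phosphorimaging as cleaved/uncleaved radioactivity ratio, relative to 30 min level (100%).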

MKN-28 [14] = assay: Antitumor activity against human MKN28 cell line xenografted in nude athymic mouse at 2 mg/kg, po measured as tumor volume inhibition relative to control; assay type: functional
Outline: (§3)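 Tumour fragments implanted on both flanks of nude athymic mice at day 0. Dosing iv or po started when tumours were just palpable (day 3-4). Tumour volume inhibition (%) is treated over control, 20 days after last treatment.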

MKN-28 [15] = assay: Antitumor activity against human MKN28 cell line xenografted in nude athymic mouse at 2 mg/kg, po measured as log10 of cell kill to reach 1000 mm3 tumor volume; assay type: functional
Mus musculus [16] = assay: Toxicity in nude athymic mouse at 4 mg/kg, po; assay type: organism-based; design: dose 4 mg/kg, route oral; settings: in vivo
MKN-28 [17] = assay: Antitumor activity against human MKN28 cell line xenografted in nude athymic mouse at 4 mg/kg, po measured as body weight loss; assay type: functional
MKN-28 [18] = assay: Antitumor activity against human MKN28 cell line xenografted in nude athymic mouse at 1 mg/kg, po measured as log10 of cell kill to reach 1000 mm3 tumor volume; assay type: functional
MKN-28 [19] = assay: Antitumor activity against human MKN28 cell line xenografted in nude athymic mouse at 2 mg/kg, po measured as body weight loss; assay type: functional
MKN-28 [20] = assay: Antitumor activity against human MKN28 cell line xenografted in nude athymic mouse at 1 mg/kg, po measured as body weight loss; assay type: functional
Mus musculus [21] = assay: Toxicity in nude athymic mouse at 1 mg/kg, po; assay type: organism-based; design: dose 1 mg/kg, route oral; settings: in vivo
Mus musculus [22] = assay: Toxicity in nude athymic mouse at 2 mg/kg, po; assay type: organism-based; design: dose 2 mg/kg, route oral; settings: in vivo
MKN-28 [23] = assay: Antitumor activity against human MKN28 cell line xenografted in nude athymic mouse at 1 mg/kg, po measured as tumor volume inhibition relative to control; assay type: functional; outline: as §3
MKN-28 [24] = assay: Antitumor activity against human MKN28 cell line xenografted in nude athymic mouse at 4 mg/kg, po measured as log10 of cell kill to reach 1000 mm3 tumor volume; assay type: functional
MKN-28 [25] = assay: Antitumor activity against human MKN28 cell line xenografted in nude athymic mouse at 4 mg/kg, po measured as tumor volume inhibition relative to control; assay type: functional; outline: as §3
Mus musculus [26] = assay: Toxicity in nude athymic mouse at 4 mg/kg, iv; assay type: organism-based; design: dose 4 mg/kg, route intravenous; settings: in vivo
Mus musculus [27] = assay: Toxicity in nude athymic mouse at 1 mg/kg, iv; assay type: organism-based; design: dose 1 mg/kg, route intravenous; settings: in vivo

Which inhibition in vivo at 5 mg/kg (MKN-28 [1]) does the source give for `CC[C@@]1(O)C(=O)OCc2c1cc1n(c2=O)Cc2cc3c(CN(C)C)c(O)ccc3nc2-1` [TOPOTECAN] here?
Its inhibition in vivo at 5 mg/kg is 80%.

And the Activity (Mus musculus [2])?
Its Activity is “Non-toxic”.

What about the Activity (MKN-28 [3]) of the same compound?
The Activity was 0%.

What about the Activity (MKN-28 [4]) of the same compound?
The Activity was 8%.

What about the Activity (Mus musculus [5]) of the same compound?
Its Activity is “Non-toxic”.

And the inhibition in vivo at 9 mg/kg (MKN-28 [6])?
The inhibition in vivo at 9 mg/kg was 91%.

And the Activity (MKN-28 [7])?
The Activity was 0%.

And the Activity (MKN-28 [8])?
Its Activity is 2.1.

And the Activity (MKN-28 [9])?
Its Activity is 1.7.

What about the Activity (MKN-28 [10]) of the same compound?
Its Activity is 1.3.

What about the Activity (Mus musculus [11]) of the same compound?
The Activity was “Non-toxic”.

What about the inhibition in vivo at 15 mg/kg (MKN-28 [12]) of the same compound?
Its inhibition in vivo at 15 mg/kg is 98%.

`CC[C@@]1(O)C(=O)OCc2c1cc1n(c2=O)Cc2c-1nc1ccccc1c2/C=N\OCCCNC(=O)OC(C)(C)C` was tested. Which IC50 (NCI-H460) did it give?
Its IC50 is 300 nM.

With `CC[C@@]1(O)C(=O)OCc2c1cc1n(c2=O)Cc2c-1nc1ccccc1c2/C=N\OCCNCCCCN` as the compound, how does the Activity [13] read?
The Activity was 60%.

What about the IC50 (NCI-H460) of the same compound?
Its IC50 is 1160 nM.

Which IC50 (NCI-H460) does the source give for `CC[C@@]1(O)C(=O)OCc2c1cc1n(c2=O)Cc2c-1nc1ccccc1c2CN(CCCN(CCCCN(CCCNC(=O)OC(C)(C)C)C(=O)OC(C)(C)C)C(=O)OC(C)(C)C)C(=O)OC(C)(C)C` here?
The IC50 was 3270 nM.

With `CC[C@@]1(O)C(=O)OCc2c1cc1n(c2=O)Cc2c-1nc1ccccc1c2/C=N\OCCN(CCCCNC(=O)OC(C)(C)C)C(=O)OC(C)(C)C` as the compound, how does the IC50 (NCI-H460) read?
The IC50 was 1150 nM.

With `CCc1c2c(nc3ccc(O)cc13)-c1cc3c(c(=O)n1C2)COC(=O)[C@]3(O)CC` [7-ETHYL-10-HYDROXYCAMPTOTHECIN] as the compound, how does the IC50 (NCI-H460) read?
Its IC50 is 80 nM.

How did the IC50 (NCI-H460) turn out when `CC[C@@]1(O)C(=O)OCc2c1cc1n(c2=O)Cc2c-1nc1ccccc1c2/C=N\OCCCN` was run?
Its IC50 is 1770 nM.

With `CC[C@@]1(O)C(=O)OCc2c1cc1n(c2=O)Cc2c-1nc1ccccc1c2/C=N\OCCNCCCCNCCCN` as the compound, how does the Activity [13] read?
The Activity was 60%.

What about the IC50 (NCI-H460) of the same compound?
Its IC50 is 1070 nM.

How did the IC50 (NCI-H460) turn out when `CC[C@@]1(O)C(=O)OCc2c1cc1n(c2=O)Cc2c-1nc1ccccc1c2CNCCCN(CCCCN(CCCNC(=O)OC(C)(C)C)C(=O)OC(C)(C)C)C(=O)OC(C)(C)C` was run?
The IC50 was 1400 nM.

How did the Activity [13] turn out when `CC[C@@]1(O)C(=O)OCc2c1cc1n(c2=O)Cc2c-1nc1ccccc1c2CNCCCNCCCCNCCCN` was run?
The Activity was 60%.

What about the IC50 (NCI-H460) of the same compound?
The IC50 was 1430 nM.

What does the source list for `CC[C@@]1(O)C(=O)OCc2c1cc1n(c2=O)Cc2c-1nc1ccccc1c2/C=N/CCCN(CCCCN(CCCNC(=O)OC(C)(C)C)C(=O)OC(C)(C)C)C(=O)OC(C)(C)C`?
inhibition in vivo at 2 mg/kg (MKN-28 [14]): 62%; Activity (MKN-28 [15]): 0.5; Activity (Mus musculus [16]): Non-toxic; Activity (MKN-28 [17]): 7%; Activity (MKN-28 [18]): 0.1; Activity (MKN-28 [19]): 1%; Activity (MKN-28 [20]): 5%; Activity (Mus musculus [21]): Non-toxic; Activity (Mus musculus [22]): Non-toxic; inhibition in vivo at 1 mg/kg (MKN-28 [23]): 28%; IC50 (NCI-H460): 29 nM; Activity (MKN-28 [24]): 1; inhibition in vivo at 4 mg/kg (MKN-28 [25]): 72%

How did the IC50 (NCI-H460) turn out when `CC[C@@]1(O)C(=O)OCc2c1cc1n(c2=O)Cc2c-1nc1ccccc1c2/C=N\OCCN(CCCCN(CCCNC(=O)OC(C)(C)C)C(=O)OC(C)(C)C)C(=O)OC(C)(C)C` was run?
The IC50 was 1060 nM.

Which IC50 (NCI-H460) does the source give for `CC[C@@]1(O)C(=O)OCc2c1cc1n(c2=O)Cc2c-1nc1ccccc1c2/C=N\OCCNC(=O)OC(C)(C)C` here?
Its IC50 is 84 nM.

Which Activity (Mus musculus [26]) does the source give for `CC[C@@]1(O)C(=O)OCc2c1cc1n(c2=O)Cc2c-1nc1ccccc1c2/C=N/CCCN(CCCCNC(=O)OC(C)(C)C)C(=O)OC(C)(C)C` here?
Its Activity is “Non-toxic”.

What about the Activity (Mus musculus [27]) of the same compound?
Its Activity is “Non-toxic”.

What about the IC50 (NCI-H460) of the same compound?
The IC50 was 15 nM.
